Data: ChEMBL document CHEMBL5608231, “Lysineless HiBiT and NanoLuc Tagging Systems as Alternative Tools for Monitoring Targeted Protein Degradation” (ACS Med Chem Lett, 2024)
Active and inactive are the calls of the source. The rule behind the calls is not given here. Residues, ends and D or L forms follow the SMILES beside them.

Key:
[1] = molecular target: T1, von Hippel-Lindau disease tumor suppressor/Receptor-interacting serine/threonine-protein kinase 1 (Homo sapiens, UniProt Q13546+P40337); test: PROTAC activity at VHL/nLucK0-fused N-terminal RIPK1 kinase domain (unknown origin) expressed in HEK293T cells assessed as induction of protein degradation measured after 24 hrs in presence of furimazine substrate by Nano-Glo luciferase based luminescence analysis; assay type: cell-based
Outline: (§1)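 HEK293T cells transiently transfected with nLuc (WT or K0)-RIPK1 kinase domain (1-324) through a 24-residue linker, expressed 24–36 h. Replated at 20,000 cells/well in Opti-MEM with 4% FBS. Treated 24 h with 1.6–1,000 nM (5-fold, 1% DMSO). Medium removed, Nano-Glo substrate 1:100 in PBS added, live-cell luminescence read. Three-parameter inhibitor fit; at least two biological batches.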
Target sequence in this assay (Q13546 whole entry, the tested form may be a part): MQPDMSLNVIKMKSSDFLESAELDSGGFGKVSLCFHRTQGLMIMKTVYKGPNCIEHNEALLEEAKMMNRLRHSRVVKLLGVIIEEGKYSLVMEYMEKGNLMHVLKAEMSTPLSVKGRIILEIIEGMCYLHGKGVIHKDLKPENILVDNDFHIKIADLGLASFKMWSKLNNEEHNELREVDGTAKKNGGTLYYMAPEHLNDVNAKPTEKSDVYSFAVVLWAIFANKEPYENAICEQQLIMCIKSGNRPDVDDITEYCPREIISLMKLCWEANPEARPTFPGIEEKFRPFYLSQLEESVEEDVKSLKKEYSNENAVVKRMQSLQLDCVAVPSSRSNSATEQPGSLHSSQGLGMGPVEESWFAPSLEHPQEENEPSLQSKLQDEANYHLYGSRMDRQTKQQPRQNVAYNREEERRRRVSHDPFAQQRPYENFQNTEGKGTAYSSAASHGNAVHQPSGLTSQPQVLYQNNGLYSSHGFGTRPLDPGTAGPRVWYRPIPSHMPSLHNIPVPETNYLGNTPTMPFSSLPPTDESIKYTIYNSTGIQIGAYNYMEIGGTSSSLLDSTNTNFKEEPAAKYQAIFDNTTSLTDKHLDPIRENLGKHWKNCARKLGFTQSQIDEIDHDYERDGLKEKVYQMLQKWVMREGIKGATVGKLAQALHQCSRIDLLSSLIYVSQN
Target sequence in this assay (P40337 whole entry, the tested form may be a part): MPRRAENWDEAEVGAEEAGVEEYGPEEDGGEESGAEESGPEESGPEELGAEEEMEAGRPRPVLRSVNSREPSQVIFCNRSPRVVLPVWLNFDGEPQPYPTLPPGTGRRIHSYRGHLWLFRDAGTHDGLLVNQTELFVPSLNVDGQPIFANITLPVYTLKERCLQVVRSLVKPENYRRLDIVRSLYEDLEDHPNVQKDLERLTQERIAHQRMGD

[2] = molecular target: T1, von Hippel-Lindau disease tumor suppressor/Receptor-interacting serine/threonine-protein kinase 1; test: PROTAC activity at VHL/wild type nLuc-fused N-terminal RIPK1 kinase domain (unknown origin) expressed in HEK293T cells assessed as induction of protein degradation measured after 24 hrs in presence of furimazine substrate by Nano-Glo luciferase based luminescence analysis; assay type: cell-based; outline: as §1
Target sequence in this assay (Q13546 whole entry, the tested form may be a part): as the sequence (Q13546 whole entry, the tested form may be a part) above
Target sequence in this assay (P40337 whole entry, the tested form may be a part): as the sequence (P40337 whole entry, the tested form may be a part) above

[3] = molecular target: T1, von Hippel-Lindau disease tumor suppressor/Receptor-interacting serine/threonine-protein kinase 1; test: PROTAC activity at VHL/wild type nLuc-fused N-terminal RIPK1 kinase domain (unknown origin) expressed in HEK293T cells assessed as induction of protein degradation at 1.6 to 1000 nM measured after 24 hrs by immunoblot analysis; assay type: cell-based; conditions: dose 1.6-1000 nM
Outline: (§2)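 HEK293T cells transfected with nLuc (WT or K0)-RIPK1 kinase domain, plated in 12-well plates and treated 24 h. Lysed in RIPA with protease/phosphatase inhibitors and benzonase. 20 µg protein run on SDS-PAGE and transferred to PVDF. Probed overnight at 4 °C with anti-RIPK1 (1:1000) and β-actin (1:4000), then HRP secondary and ECL.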
Target sequence in this assay (P40337 whole entry, looked up, the tested form may be a part): as the sequence (P40337 whole entry, the tested form may be a part) above
Target sequence in this assay (Q13546 whole entry, looked up, the tested form may be a part): as the sequence (Q13546 whole entry, the tested form may be a part) above

[4] = molecular target: T1, von Hippel-Lindau disease tumor suppressor/Receptor-interacting serine/threonine-protein kinase 1; test: PROTAC activity at VHL/nLucK0-fused N-terminal RIPK1 kinase domain (unknown origin) expressed in HEK293T cells assessed as induction of protein degradation at 1.6 to 1000 nM measured after 24 hrs by immunoblot analysis; assay type: cell-based; conditions: dose 1.6-1000 nM; outline: as §2
Target sequence in this assay (P40337 whole entry, looked up, the tested form may be a part): as the sequence (P40337 whole entry, the tested form may be a part) above
Target sequence in this assay (Q13546 whole entry, looked up, the tested form may be a part): as the sequence (Q13546 whole entry, the tested form may be a part) above

[5] = molecular target: T1, von Hippel-Lindau disease tumor suppressor/Receptor-interacting serine/threonine-protein kinase 1; test: PROTAC activity at VHL/wild type nLuc-fused N-terminal RIPK1 kinase domain (unknown origin) expressed in HEK293T cells assessed as induction of protein degradation measured after 24 hrs in presence of furimazine substrate by Nano-Glo luciferase based luminescence analysis relative to control; assay type: cell-based; outline: as §1
Target sequence in this assay (P40337 whole entry, looked up, the tested form may be a part): as the sequence (P40337 whole entry, the tested form may be a part) above
Target sequence in this assay (Q13546 whole entry, looked up, the tested form may be a part): as the sequence (Q13546 whole entry, the tested form may be a part) above

[6] = organism: Homo sapiens; test: Binding affinity to His-tagged LgBiT (unknown origin) assessed as off-rate constant protein immobilized on chip surface with surface density of 1000 pg/mm2 by grating-coupled interferometry
Outline: (§3)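 His-LgBiT, purified in-house from E. coli BL21(DE3), captured at 50 µg/mL in PBS on a Ni-charged PCP-NTA chip. Two flow channels reached 3000 and 1000 pg/mm2. Kinetics were run in 0.01 M HEPES, 0.15 M NaCl, 0.05% P20, pH 7.4. kon and koff came from a global association-then-dissociation fit.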

[7] = organism: Homo sapiens; test: Binding affinity to His-tagged LgBiT (unknown origin) assessed as on-rate constant protein immobilized on chip surface with surface density of 3000 pg/mm2 by grating-coupled interferometry; outline: as §3
[8] = Binding affinity to His-tagged LgBiT (unknown origin) incubated for 30 mins measured after subtracting LgBiT signal in presence of PBS by Nano-Glo luciferase based luminescence analysis; parameters: species or system Homo sapiens
Outline: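 Incubated 30 min, then Nano-Glo substrate was added and luminescence read. The LgBiT-only (PBS) baseline was subtracted before the three-parameter agonist fit.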

[9] = organism: Homo sapiens; test: Binding affinity to His-tagged LgBiT (unknown origin) assessed as on-rate constant protein immobilized on chip surface with surface density of 1000 pg/mm2 by grating-coupled interferometry; outline: as §3
[10] = organism: Homo sapiens; test: Binding affinity to His-tagged LgBiT (unknown origin) assessed as off-rate constant protein immobilized on chip surface with surface density of 3000 pg/mm2 by grating-coupled interferometry; outline: as §3
[11] = Binding affinity to LgBiT (unknown origin) incubated for 30 mins by Nano-Glo luciferase based luminescence analysis; parameters: species or system Homo sapiens
Outline: (§4)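 Equilibrated 30 min at room temperature, then Nano-Glo substrate was added and luminescence read. EC50 from a three-parameter agonist fit; at least 3 technical replicates.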

[12] = Binding affinity to His-tagged LgBiT (unknown origin) immobilized on chip surface with surface density of 3000 pg/mm2 by grating-coupled interferometry; parameters: species or system Homo sapiens; outline: as §3
[13] = Binding affinity to His-tagged LgBiT (unknown origin) incubated for 30 mins by Nano-Glo luciferase based luminescence analysis; parameters: species or system Homo sapiens; outline: as §4
[14] = Binding affinity to His-tagged LgBiT (unknown origin) immobilized on chip surface with surface density of 1000 pg/mm2 by grating-coupled interferometry; parameters: species or system Homo sapiens; outline: as §3

| SMILES | K [6] | K [7] | EC50 [8] [nM] | K [9] | K [10] | further results |
| --- | --- | --- | --- | --- | --- | --- |
| Cc1ncsc1-c1ccc([C@H](C)NC(=O)[C@H]2C[C@H](O)CN2C(=O)[C@@H](NC(=O)CCCCCCCCCCC(=O)NCCCn2cc(-c3ccc4c(c3)CCN4C(=O)Cc3cccc(OC(F)(F)F)c3)c3c(N)ncnc32)C(C)(C)C)cc1 |  |  |  |  |  | DC50 [1]: Not Active; DC50 [2]: Not Active |
| Cc1ncsc1-c1ccc([C@H](C)NC(=O)[C@@H]2C[C@@H](O)CN2C(=O)[C@@H](NC(=O)CCCCCCCCCCC(=O)NCCCn2cc(-c3ccc4c(c3)CCN4C(=O)Cc3cccc(OC(F)(F)F)c3)c3c(N)ncnc32)C(C)(C)C)cc1 |  |  |  |  |  | Activity [3]: Active; Activity [4]: Active; %max [5]: 91.5% |
| CC[C@H](C)[C@H](NC(=O)[C@H](CCCCN)NC(=O)[C@H](CCCCN)NC(=O)[C@H](Cc1ccccc1)NC(=O)[C@H](CC(C)C)NC(=O)[C@H](CCCNC(=N)N)NC(=O)[C@H](Cc1c[nH]c2ccccc12)NC(=O)CNC(=O)[C@H](CO)NC(=O)[C@@H](N)C(C)C)C(=O)N[C@@H](CO)C(=O)O | 1.3 10^-3/s | 3 10^5/M/s | 24 | 7.5 10^5/M/s | 1.4 10^-3/s |  |
| CC[C@H](C)[C@H](NC(=O)[C@H](CCCNC(=N)N)NC(=O)[C@H](CCCNC(=N)N)NC(=O)[C@H](Cc1ccccc1)NC(=O)[C@H](CC(C)C)NC(=O)[C@H](CCCNC(=N)N)NC(=O)[C@H](Cc1c[nH]c2ccccc12)NC(=O)CNC(=O)[C@H](CO)NC(=O)[C@@H](N)C(C)C)C(=O)N[C@@H](CO)C(=O)O (H-VSGWRLFRRIS-OH) | 5 10^-4/s | 3.6 10^5/M/s | 16 | 7.7 10^5/M/s | 6.7 10^-3/s | EC50 [11]: 6.2 nM; Kd [12]: 1.8 nM; EC50 [13]: 8.7 nM; Kd [14]: 0.7 nM |
